Data taken from ChEMBL document CHEMBL1137378, “Antibacterial agent discovery using thymidylate synthase biolibrary screening” (J Med Chem, 2006).
≈ marks a conversion by molar mass, not a printed value.

What was measured:
Homo sapiens = organism: Homo sapiens; experiment: Selectivity Index, Ki for human dihydrofolate reductase/Ki for human thymidylate synthase
Thymidylate synthase [1] = molecular target: T1, Thymidylate synthase (Cryptococcus neoformans var. neoformans B-3501A, UniProt P0CS13); experiment: Inhibition of Cryptococcus neoformans thymidylate synthase
T1 sequence (P0CS13 whole entry): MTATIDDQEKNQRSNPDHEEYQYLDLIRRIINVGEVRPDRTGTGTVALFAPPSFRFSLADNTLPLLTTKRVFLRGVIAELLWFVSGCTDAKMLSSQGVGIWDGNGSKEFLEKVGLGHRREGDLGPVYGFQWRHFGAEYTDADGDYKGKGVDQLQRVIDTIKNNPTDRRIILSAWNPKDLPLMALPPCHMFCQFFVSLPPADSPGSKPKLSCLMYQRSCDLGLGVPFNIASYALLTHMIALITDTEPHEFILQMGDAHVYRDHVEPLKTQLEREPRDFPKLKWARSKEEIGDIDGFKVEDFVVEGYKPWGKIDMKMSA

Thymidylate synthase [2] = molecular target: T2, Thymidylate synthase (Lactobacillus casei, UniProt P00469); experiment: Inhibition of Lactobacillus casei thymidylate synthase; set-up: species or system Lacticaseibacillus casei
T2 sequence (P00469 whole entry): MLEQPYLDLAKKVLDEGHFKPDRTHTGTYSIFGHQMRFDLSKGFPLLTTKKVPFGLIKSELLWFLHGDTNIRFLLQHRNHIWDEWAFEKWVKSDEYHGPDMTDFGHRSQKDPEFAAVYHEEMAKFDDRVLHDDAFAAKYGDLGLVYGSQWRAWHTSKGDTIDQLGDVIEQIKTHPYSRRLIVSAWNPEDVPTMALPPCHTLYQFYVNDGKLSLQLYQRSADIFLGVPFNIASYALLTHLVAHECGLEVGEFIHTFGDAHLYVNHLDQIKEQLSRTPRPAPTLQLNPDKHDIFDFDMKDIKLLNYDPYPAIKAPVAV

Dihydrofolate reductase = molecular target: T3, Dihydrofolate reductase (Homo sapiens, UniProt P00374); experiment: Inhibition of human dihydrofolate reductase
T3 sequence (P00374 whole entry): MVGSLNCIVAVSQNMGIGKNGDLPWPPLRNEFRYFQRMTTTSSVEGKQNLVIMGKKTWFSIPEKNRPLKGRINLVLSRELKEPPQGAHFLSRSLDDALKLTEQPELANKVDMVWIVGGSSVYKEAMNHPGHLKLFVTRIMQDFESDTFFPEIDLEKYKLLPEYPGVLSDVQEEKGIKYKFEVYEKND
Method in brief: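 Purified human DHFR assayed spectrophotometrically at 25 °C by the fall in A340 on DHF reduction. Ki from steady-state kinetics.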

Thymidylate synthase [3] = molecular target: Thymidylate synthase (Homo sapiens, UniProt P04818); experiment: Inhibition of human thymidylate synthase
[4] = Specificity Index, Ki for human thymidylate synthase/Ki for Cryptococcus neoformans thymidylate synthase
Method in brief: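 Specificity index is Ki of hTS divided by Ki of the pathogen TS (LcTS, EcTS or CnTS). Each enzyme was purified to >95% and assayed spectrophotometrically at 340 nm, 20 °C. Buffer was TES 50 mM pH 7.4 with MgCl2, formaldehyde, EDTA and 2-mercaptoethanol, plus dUMP 100 µM, mTHF 140 µM and enzyme 0.07 µM.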

[5] = Specificity Index, Ki for human thymidylate synthase/Ki for Lactobacillus casei thymidylate synthase
Thymidylate synthase [6] = molecular target: Thymidylate synthase (Escherichia coli, UniProt C3SWJ7); experiment: Inhibition of Escherichia coli thymidylate synthase
[7] = Specificity Index, Ki for human thymidylate synthase/Ki for Escherichia coli thymidylate synthase
[8] = test system: Staphylococcus saprophyticus; experiment: Antibacterial activity against Staphylococcus saprophyticus ATCC 15305; format: functional
Method in brief: (§1)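 Wild-type strain panel (18 Gram-positive and Gram-negative strains). Bacteria grown in Mueller-Hinton broth at 37 °C for 24 h. Exponentially growing cultures diluted in sterile liquid medium to a final inoculum of about 1 × 10⁴ CFU/mL, then exposed to increasing compound concentrations. MIC taken as the lowest concentration with no evident bacterial growth.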

Listeria monocytogenes [9] = experiment: Antibacterial activity against Listeria monocytogenes 5; format: functional; method in brief: as §1
Listeria monocytogenes [10] = experiment: Antibacterial activity against Listeria monocytogenes 7; format: functional; method in brief: as §1
Escherichia coli [11] = experiment: Antibacterial activity against Escherichia coli 292; format: functional; method in brief: as §1
Staphylococcus aureus [12] = experiment: Antibacterial activity against Staphylococcus aureus ATCC 29213; format: functional; method in brief: as §1
Staphylococcus aureus [13] = experiment: Antibacterial activity against Staphylococcus aureus 341; format: functional; method in brief: as §1
Enterococcus faecalis = experiment: Antibacterial activity against Enterococcus faecalis ATCCC29212; format: functional; method in brief: as §1
Citrobacter = experiment: Antibacterial activity against Citrobacter 224; format: functional; method in brief: as §1
Staphylococcus aureus [14] = experiment: Antibacterial activity against Staphylococcus aureus K28; format: functional; method in brief: as §1
[15] = test system: Staphylococcus haemolyticus; experiment: Antibacterial activity against Staphylococcus haemolyticus ATCC 2997; format: functional; method in brief: as §1
Listeria monocytogenes [16] = experiment: Antibacterial activity against Listeria monocytogenes 8; format: functional; method in brief: as §1
Listeria monocytogenes [17] = experiment: Antibacterial activity against Listeria monocytogenes 3; format: functional; method in brief: as §1
Streptococcus = experiment: Antibacterial activity against Streptococcus 42; format: functional; method in brief: as §1
Listeria monocytogenes [18] = experiment: Antibacterial activity against Listeria monocytogenes ATCC 4428; format: functional; method in brief: as §1
Listeria monocytogenes [19] = experiment: Antibacterial activity against Listeria monocytogenes 4; format: functional; method in brief: as §1
Escherichia coli [20] = experiment: Antibacterial activity against Escherichia coli 256; format: functional; method in brief: as §1
Listeria monocytogenes [21] = experiment: Antibacterial activity against Listeria monocytogenes 6; format: functional; method in brief: as §1
Staphylococcus aureus [22] = experiment: Antibacterial activity against Staphylococcus aureus 343; format: functional; method in brief: as §1

Sequence of Thymidylate synthase (Homo sapiens, UniProt P04818) (P04818 whole entry): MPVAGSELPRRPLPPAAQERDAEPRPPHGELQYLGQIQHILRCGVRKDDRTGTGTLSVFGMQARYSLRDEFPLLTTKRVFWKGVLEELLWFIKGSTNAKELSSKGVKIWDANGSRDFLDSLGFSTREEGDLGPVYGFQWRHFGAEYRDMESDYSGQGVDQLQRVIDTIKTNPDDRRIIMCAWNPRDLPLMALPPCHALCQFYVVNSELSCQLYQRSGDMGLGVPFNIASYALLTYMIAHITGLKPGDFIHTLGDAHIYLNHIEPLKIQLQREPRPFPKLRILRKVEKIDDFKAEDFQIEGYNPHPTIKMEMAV
Sequence of Thymidylate synthase (Escherichia coli, UniProt C3SWJ7) (C3SWJ7 whole entry): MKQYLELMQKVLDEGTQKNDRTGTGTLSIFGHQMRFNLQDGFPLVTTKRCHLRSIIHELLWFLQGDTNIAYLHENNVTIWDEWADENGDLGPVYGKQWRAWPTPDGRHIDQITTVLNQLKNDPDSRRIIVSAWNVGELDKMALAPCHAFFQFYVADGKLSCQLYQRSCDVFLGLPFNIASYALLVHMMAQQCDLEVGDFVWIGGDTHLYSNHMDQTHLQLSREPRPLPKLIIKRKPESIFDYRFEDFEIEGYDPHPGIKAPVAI

Structure (SMILES) | Selectivity index (Homo sapiens) | Ki (Thymidylate synthase [1]) | Ki (Dihydrofolate reductase) | Ratio Ki [4] | Ratio Ki [5] | MIC [8] | MIC (Listeria monocytogenes [9]) | MIC (Listeria monocytogenes [10]) | MIC (Escherichia coli [11]) | MIC (Staphylococcus aureus [12]) | MIC (Staphylococcus aureus [13]) | MIC (Enterococcus faecalis) | MIC (Citrobacter) | MIC (Staphylococcus aureus [14]) | MIC [15] | MIC (Listeria monocytogenes [16]) | MIC (Listeria monocytogenes [17]) | MIC (Streptococcus) | MIC (Listeria monocytogenes [18]) | MIC (Listeria monocytogenes [19]) | other results
O=C1OC(c2ccc(O)cc2)(c2ccc(O)c(Br)c2)c2cccc3cccc1c23 (stereo unspecified) | < 0.02 | 5.2 µM | 3.4 µM | > 25 | > 132 | 10 µg/mL (≈ 22.4 µM) | 10 µg/mL (≈ 22.4 µM) | 10 µg/mL (≈ 22.4 µM) | > 50 µg/mL | 10 µg/mL (≈ 22.4 µM) | 25 µg/mL (≈ 55.9 µM) | 25 µg/mL (≈ 55.9 µM) | > 50 µg/mL | 25 µg/mL (≈ 55.9 µM) | 10 µg/mL (≈ 22.4 µM) | 25 µg/mL (≈ 55.9 µM) | 10 µg/mL (≈ 22.4 µM) | 10 µg/mL (≈ 22.4 µM) | 10 µg/mL (≈ 22.4 µM) | 10 µg/mL (≈ 22.4 µM) | Ki (Thymidylate synthase [2]): 1 µM; Ki (Thymidylate synthase [3]): > 132 µM; MIC (Escherichia coli [20]): > 50 µg/mL; Ki (Thymidylate synthase [6]): 0.4 µM; Ratio Ki [7]: > 330; MIC (Listeria monocytogenes [21]): 10 µg/mL (≈ 22.4 µM); MIC (Staphylococcus aureus [22]): 10 µg/mL (≈ 22.4 µM)
O=C1OC(c2ccc(O)c(F)c2)(c2ccc(O)c(F)c2)c2ccc3ccccc3c21 |  | 3.5 µM | 109 µM |  |  | 25 µg/mL (≈ 61.8 µM) | 25 µg/mL (≈ 61.8 µM) | 25 µg/mL (≈ 61.8 µM) | > 50 µg/mL | 25 µg/mL (≈ 61.8 µM) | 25 µg/mL (≈ 61.8 µM) | 25 µg/mL (≈ 61.8 µM) | > 50 µg/mL | 25 µg/mL (≈ 61.8 µM) | 25 µg/mL (≈ 61.8 µM) | 25 µg/mL (≈ 61.8 µM) | 25 µg/mL (≈ 61.8 µM) | 25 µg/mL (≈ 61.8 µM) | 25 µg/mL (≈ 61.8 µM) | 25 µg/mL (≈ 61.8 µM) | MIC (Escherichia coli [20]): > 50 µg/mL; MIC (Listeria monocytogenes [21]): 25 µg/mL (≈ 61.8 µM); MIC (Staphylococcus aureus [22]): 25 µg/mL (≈ 61.8 µM)
O=C(O)c1cn(C2CC2)c2cc(N3CCNCC3)c(F)cc2c1=O [CIPROFLOXACIN] |  |  |  |  |  | 1 µg/mL (≈ 3.02 µM) | 2.5 µg/mL (≈ 7.54 µM) | 1 µg/mL (≈ 3.02 µM) | > 25 µg/mL | 0.5 µg/mL (≈ 1.51 µM) | 1.2 µg/mL (≈ 3.62 µM) | 12.5 µg/mL (≈ 37.7 µM) | > 25 µg/mL | 0.5 µg/mL (≈ 1.51 µM) | 2.5 µg/mL (≈ 7.54 µM) | 1 µg/mL (≈ 3.02 µM) | 2.5 µg/mL (≈ 7.54 µM) | > 5 µg/mL | 2.5 µg/mL (≈ 7.54 µM) | 1 µg/mL (≈ 3.02 µM) | MIC (Escherichia coli [20]): > 25 µg/mL; MIC (Listeria monocytogenes [21]): 2.5 µg/mL (≈ 7.54 µM); MIC (Staphylococcus aureus [22]): 0.5 µg/mL (≈ 1.51 µM)
Cc1cc(O)c(C(C)C)cc1C1(c2cc(C(C)C)c(O)cc2C)OC(=O)c2ccc3ccccc3c21 |  |  | 13 µM |  |  |  |  |  |  |  |  |  |  |  |  |  |  |  |  |  | 
O=C1OC(c2ccc(O)c(Cl)c2)(c2ccc(O)c(Cl)c2)c2ccc3ccccc3c21 |  | 8.1 µM |  |  |  |  |  |  |  |  |  |  |  |  |  |  |  |  |  |  | 

Now from value to compound, other results behind:

Selectivity index (Homo sapiens) | Ki (Thymidylate synthase [1]) | Ki (Dihydrofolate reductase) | Ratio Ki [4] | Ratio Ki [5] | Structure (SMILES) | MIC [8] | MIC (Listeria monocytogenes [9]) | MIC (Listeria monocytogenes [10]) | MIC (Escherichia coli [11]) | MIC (Staphylococcus aureus [12]) | MIC (Staphylococcus aureus [13]) | MIC (Enterococcus faecalis) | MIC (Citrobacter) | MIC (Staphylococcus aureus [14]) | MIC [15] | MIC (Listeria monocytogenes [16]) | MIC (Listeria monocytogenes [17]) | MIC (Streptococcus) | MIC (Listeria monocytogenes [18]) | MIC (Listeria monocytogenes [19]) | other results
< 1 | 16 µM | 94 µM | > 8 | > 4 | O=C1OC(c2ccc(O)c(I)c2)(c2ccc(O)c(I)c2)c2cccc3cccc1c23 |  |  |  |  |  |  |  |  |  |  |  |  |  |  |  | Ki (Thymidylate synthase [2]): 31 µM; Ki (Thymidylate synthase [3]): > 132 µM
< 0.2 | 2.7 µM | 33 µM | > 49 | > 20 | O=C1OC(c2ccc(O)c(Br)c2)(c2ccc(O)c(Br)c2)c2c1ccc1ccccc21 |  |  |  |  |  |  |  |  |  |  |  |  |  |  |  | Ki (Thymidylate synthase [6]): 0.9 µM; Ratio Ki [7]: > 147
